# Compound activity deposited in PubChem by Broad Institute.
# Only some compounds are listed: those with a hit (about 2.8% of all), similar ones and a draw of the others.
# SIRT5 block – blocks human SIRT5 desuccinylation of peptide; 330,000 tested, 1.1% active; inhibition, % at 15 µM; Purified SirT5, succinyl-peptide AMC, trypsin-coupled fluorescence; in the data active means inhibition above about 15%; inconclusive means no clear call, values can overlap the other calls
# E-sel inducer – E-selectin induction on HUVECs. P16581. HUVEC E-selectin immunofluorescence imaging; normalized: neutral wells 0, TNF-alpha wells 100. activation, % at 7.58 µM. 260,000 tested, 0.37% active. AID 686992;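 active means mean E-selectin-positive cell signal at least 10% of the positive control, reached in at least 60% of replicates, without over 20% cell loss; inconclusive means no rule given, readout overlaps actives, possibly toxicity-flagged; inactive means the rest, including those meeting only one limit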
# Target sequence (P16581 whole entry, looked up): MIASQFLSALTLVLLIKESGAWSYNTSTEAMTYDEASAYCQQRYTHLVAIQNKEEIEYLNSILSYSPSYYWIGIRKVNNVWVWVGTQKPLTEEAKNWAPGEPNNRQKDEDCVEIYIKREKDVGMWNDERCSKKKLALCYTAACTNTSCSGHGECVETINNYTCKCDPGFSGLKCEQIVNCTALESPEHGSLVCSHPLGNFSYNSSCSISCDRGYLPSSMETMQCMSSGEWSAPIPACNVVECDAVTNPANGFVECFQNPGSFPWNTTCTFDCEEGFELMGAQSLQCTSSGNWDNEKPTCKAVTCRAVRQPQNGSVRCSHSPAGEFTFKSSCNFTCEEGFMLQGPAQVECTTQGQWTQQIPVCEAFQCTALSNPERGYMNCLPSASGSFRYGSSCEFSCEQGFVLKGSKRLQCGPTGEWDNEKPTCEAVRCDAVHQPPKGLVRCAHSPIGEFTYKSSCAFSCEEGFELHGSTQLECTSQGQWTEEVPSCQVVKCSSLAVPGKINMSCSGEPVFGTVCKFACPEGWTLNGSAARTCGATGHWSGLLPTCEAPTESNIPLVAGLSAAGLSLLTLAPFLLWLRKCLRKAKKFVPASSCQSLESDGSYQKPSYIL
#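 material = human umbilical vein endothelial cells (HUVEC), E-selectin induction | quantity = 3,000 cells/well | medium = EGM-2 growth medium on 0.1% gelatin-coated wells | technique = immunofluorescence imaging | read-out basis = % PE-positive cells | control set = TNF-alpha positive control, DMSO neutral control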
# DENV2 CPE rescue – DENV2-induced cell death inhibition. DENV2-infected cells, cytopathic effect rescue, plate reader. AID 651640. 350,000 tested, 1.7% active. CPE inhibition, % at 9.99 µM; in the data active means CPE inhibition above about 20%, passing the limit was not always enough; inconclusive means no clear call, values can overlap the other calls; tested in BHK-21 cells;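 further: 0% = median of neutral control wells and 100% = median of positive control wells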
# * hit, by the source's call; u = inconclusive; x = no result given; ! = not active in a repeat.
SMILES,SIRT5 block,E-sel inducer,DENV2 CPE rescue
CNC(=O)C[C@H]1CC[C@H]2[C@@H](COC[C@H](O)CN2C(=O)Nc2cccc(OC)c2)O1,-6,0,-10
Cc1ccc(S(=O)(=O)N2C[C@@H]3N[C@H](C2)[C@@H]3c2ccc(-c3cccc(C)c3)cc2)cc1,x,0,-5
CS(=O)(=O)N1[C@@H]2Cn3c(ccc(C4=CCCCC4)c3=O)[C@H]1[C@@H](C(=O)N1CCCCC1)[C@@H]2CO,-29,0,3
COC(=O)C[C@@H]1CC[C@@H]2[C@H](COc3ccc(NS(=O)(=O)c4ccccc4Cl)cc3C(=O)N2C)O1,1,0,u
C[C@@H]1CN([C@H](C)CO)C(=O)CCCn2nncc2CO[C@H]1CN(C)C(=O)Nc1ccc(C(C)(C)C)cc1,-1,0,-1
CN1CCN(C(=O)C[C@@H]2CC[C@@H]3[C@H](COC[C@H](O)CN3Cc3cccc(F)c3)O2)CC1,3,0,-5
COc1ccc(S(=O)(=O)N(C)C[C@@H]2OCCCC[C@@H](C)Oc3ccc(NS(=O)(=O)c4ccc(F)cc4)cc3C(=O)N([C@H](C)CO)C[C@H]2C)cc1,18*,1,13
CN1C(=O)c2cc(NC(=O)c3ccccc3)ccc2OC[C@H]2O[C@H](CC(=O)O)CC[C@H]21,-3,0,u
O=C(C[C@H]1C[C@@H]2c3cc(NS(=O)(=O)c4ccc(F)cc4)ccc3O[C@@H]2[C@H](CO)O1)N1CCCCC1,3,-1,x
CCN(C[C@H]1[C@H](c2ccccc2)[C@@H](CO)N1S(C)(=O)=O)C(=O)C1CCC1,x,1,-1
COCC(=O)Nc1ccc2c(c1)C(=O)N(C)C[C@@H](OC)[C@H](C)CN(Cc1ccccc1C(=O)O)[C@H](C)CO2,-6,0,5
O=C(Cc1cccnc1)N1CC[C@@H]2[C@@H](CO)Nc3ccc(C#Cc4ccccc4F)cc3[C@@H]21,-2,0,-9
NC(=O)CCCn1c(C(=O)c2ccc(Cl)cc2)c2ccc([N+](=O)[O-])cc2[n+]1[O-],x,0,-8
COc1ccc(NC(=O)N2CCCCN3[C@H](CO)[C@H](c4ccc(-c5ccccc5F)cc4)[C@H]3C2)cc1,-2,6,-25
COCC#Cc1cnc2c(c1)C(=O)N([C@H](C)CO)C[C@@H](C)[C@H](CN(C)C(=O)c1cccnc1)O2,-4,0,-2
Cc1ccccc1OCC(O)CN1CCN(CC(O)COc2ccccc2C)CC1 (centres undefined),30*,4,1
CCC(=O)N(C)C[C@H]1Oc2ncc(-c3ccc(F)cc3)cc2C(=O)N([C@@H](C)CO)C[C@@H]1C,-1,0,-6
C[C@@H]1CN([C@@H](C)CO)S(=O)(=O)c2ccc(C#Cc3ccccn3)cc2O[C@H]1CN(C)C(=O)C1CC1,0,0,-3
O=C(NC1CCCC1)N1CCCCN2[C@H](C1)[C@@H](c1ccc(/C=C/c3ccccc3)cc1)[C@@H]2CO,16*,-1,-24
COc1ccc2c3c(n(C)c2c1)[C@@H](CO)N(C(=O)C1CCCC1)CC31CCN(C(=O)Nc2cccc(F)c2)CC1,6,1,-7
COCC(=O)Nc1ccc2c(c1)[C@@H]1C[C@@H](CC(=O)NCc3ccccc3OC)O[C@@H](CO)[C@@H]1O2,19*,0,-1
CCC(=O)N(C)C[C@@H]1Oc2ncc(Br)cc2C(=O)N([C@H](C)CO)C[C@H]1C,-4,0,29*!
COc1ccc2ccccc2c1-c1c(OC)ccc2ccccc12,-2,x,26*
C[C@@H]1CN([C@@H](C)CO)C(=O)c2cc(NS(=O)(=O)c3ccc(Cl)cc3)ccc2O[C@@H](C)CCCCO[C@@H]1CN(C)Cc1ccc(C(=O)O)cc1,4,1,-4
Cc1oc2ccc(O)cc2c1C(=O)c1ccc([N+](=O)[O-])cc1,-2,x,-4
SMILES,SIRT5 block,E-sel inducer,DENV2 CPE rescue
COCCNC(=O)C[C@@H]1CC[C@@H](NC(=O)NC2CCCC2)[C@@H](CO)O1,-5,0,-7
COCC(=O)N[C@@H]1CC[C@H](CC(=O)NCc2ccccc2OC)O[C@@H]1CO,16*,0,9
C[C@H]1CN([C@@H](C)CO)C(=O)c2cc(C#CC(C)(C)O)cnc2O[C@H]1CN(C)Cc1cncnc1,4,0,33*
CN(C[C@H]1N[C@@H](CO)[C@H]1c1ccc(-c2cccc(F)c2)cc1)C(=O)CC1CC1,0,0,20*
COc1ccc(NC(=O)Nc2ccc3c(c2)C(=O)N([C@H](C)CO)C[C@H](C)[C@H](CN(C)S(=O)(=O)c2ccc(C)cc2)OCCCC[C@H](C)O3)cc1,7,1,-8
COc1ccc(NC(=O)C2C(c3ccc4c(c3)OCO4)=Nc3ccccc3N2C(C)=O)cc1 (centres undefined),0,0,27*
C#CCN1C(=O)[C@]2(OCCC=C[C@H]2C)c2ccccc21,2,1,77*
O=C(c1cccc(F)c1)N1CC[C@@H]2[C@H](CO)Nc3ccc(-c4cccc(F)c4)cc3[C@@H]21,x,1,x
CCCCCCOc1ccc(N2C(=O)CC(N3CCN(CCN=CC4C(=O)CC(C)(C)CC4=O)CC3)C2=O)cc1 (centres undefined),112*,x,2
COc1ccccc1C(=O)Nc1ccc2c(c1)C(=O)N(C)C[C@H](OC)[C@H](C)CN(C)[C@@H](C)CO2,1,0,-8
CCC(=O)N1CC2(C1)CN(C(=O)Nc1ccccc1F)[C@@H](CO)c1[nH]c3cc(OC)ccc3c12,-2,0,-1
COc1ccc(NC(=O)N(C)C[C@@H]2Oc3ccc(NS(=O)(=O)c4ccc(Cl)cc4)cc3C(=O)N([C@@H](C)CO)C[C@@H]2C)cc1,6,-20,-5
C[C@@H]1CN([C@@H](C)CO)S(=O)(=O)c2ccc(-c3ccncc3)cc2O[C@H]1CN(C)C(=O)c1cccc(F)c1,-2,0,-1
CO[C@H]1CN(C)C(=O)c2ccc(NC(=O)NC(C)C)cc2OC[C@@H](C)N(C(=O)CC2CC2)C[C@@H]1C,3,0,-5
Cc1ccc(S(=O)(=O)NCC[C@@H]2CC[C@@H](NC(=O)c3cccc(F)c3)[C@H](CO)O2)cc1,2,0,20
CCCNC(=O)C[C@H]1C[C@@H]2c3cc(NS(C)(=O)=O)ccc3O[C@@H]2[C@H](CO)O1,-2,0,5
CCCCN(C(=O)c1ccc2c(c1)NC(=O)CS2)c1ccccc1,-5,x,94*
Cn1cccc1CN1CCC[C@]2(N[C@H](c3ccccc3)[C@@H]3C(=O)N(Cc4ccccc4)C(=O)[C@@H]32)C1=O,1,0,41*
CCc1cc(=O)oc2cc(C)cc(OC(C)C(=O)NC(Cc3c[nH]c4ccc(O)cc34)C(=O)O)c12 (centres undefined),0,x,68*
CCCNC(=O)C[C@H]1C[C@H]2c3cc(NC(=O)CN(C)C)ccc3O[C@H]2[C@H](CO)O1,x,0,-4
O=C(NC[C@@H]1[C@H](c2ccccc2)[C@H](CO)N1CC1CC1)c1cccnc1,11,0,-6
O=C(O)/C=C/C(=O)c1ccc2c(c1)CCc1ccccc1-2,5,0,29*
Cc1ccc(S(=O)(=O)N2C[C@@H](C)[C@]3(C2)[C@H](O)[C@H](OC(=O)NCc2ccco2)C[C@H]2C(=O)N(c4ccccc4)C(=O)[C@H]23)cc1,22*,-1,-8
